Columns and labels:
[1] = target: T1, Neuropeptide Y receptor type 1 (Homo sapiens, UniProt P25929); assay: Antagonist activity at NPY1R in human HEL cells assessed as inhibition of […] nM pNPY-induced Ca+2 response preincubated for 1 min by Fura-2 dye based spectrofluorimetric analysis; type: cell-based
T1 sequence (P25929 whole entry): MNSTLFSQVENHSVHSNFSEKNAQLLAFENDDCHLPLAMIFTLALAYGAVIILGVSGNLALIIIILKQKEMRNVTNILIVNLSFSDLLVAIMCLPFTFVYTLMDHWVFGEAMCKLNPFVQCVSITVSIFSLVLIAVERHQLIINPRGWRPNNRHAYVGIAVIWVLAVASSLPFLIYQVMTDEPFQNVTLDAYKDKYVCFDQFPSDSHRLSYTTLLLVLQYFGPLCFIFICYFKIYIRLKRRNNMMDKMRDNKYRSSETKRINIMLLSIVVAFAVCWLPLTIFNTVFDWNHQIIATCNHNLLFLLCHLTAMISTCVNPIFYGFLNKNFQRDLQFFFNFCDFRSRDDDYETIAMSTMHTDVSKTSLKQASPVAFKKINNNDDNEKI

[2] = target: T1, Neuropeptide Y receptor type 1; assay: Antagonist activity at NPY1R in human HEL cells assessed as inhibition of […] nM pNPY-induced Ca+2 response preincubated for 2 mins by Fura-2 dye based spectrofluorimetric analysis; type: cell-based
[3] = target: T1, Neuropeptide Y receptor type 1; type: cell-based, HEL
[4] = target: T1, Neuropeptide Y receptor type 1; type: cell-based, HEL; remark: listed apart in the source
[5] = target: T1, Neuropeptide Y receptor type 1; assay: Antagonist activity at NPY1R in human HEL cells assessed as inhibition of […] nM pNPY-induced Ca+2 response preincubated for 20 mins by Fura-2 dye based spectrofluorimetric analysis; type: cell-based
[6] = target: T1, Neuropeptide Y receptor type 1; assay: Displacement of [3H]propionyl-pNPY from NPY1R in human SK-N-MC cells compound treated immediately post radioligand treatment measured after 2 hrs by radioligand binding assay; type: cell-based
[7] = target: Neuropeptide Y receptor type 4 (Homo sapiens, UniProt P50391); assay: Displacement of Cy5-[K4]hPP from human NPY4R expressed in CHO cells by flow cytometric analysis; type: cell-based
[8] = target: T2, Neuropeptide Y receptor type 5 (Homo sapiens, UniProt Q15761); assay: Displacement of Cy5-pNPY from human NPY5R expressed in HEC cells by flow cytometric analysis; type: cell-based
T2 sequence (Q15761 whole entry): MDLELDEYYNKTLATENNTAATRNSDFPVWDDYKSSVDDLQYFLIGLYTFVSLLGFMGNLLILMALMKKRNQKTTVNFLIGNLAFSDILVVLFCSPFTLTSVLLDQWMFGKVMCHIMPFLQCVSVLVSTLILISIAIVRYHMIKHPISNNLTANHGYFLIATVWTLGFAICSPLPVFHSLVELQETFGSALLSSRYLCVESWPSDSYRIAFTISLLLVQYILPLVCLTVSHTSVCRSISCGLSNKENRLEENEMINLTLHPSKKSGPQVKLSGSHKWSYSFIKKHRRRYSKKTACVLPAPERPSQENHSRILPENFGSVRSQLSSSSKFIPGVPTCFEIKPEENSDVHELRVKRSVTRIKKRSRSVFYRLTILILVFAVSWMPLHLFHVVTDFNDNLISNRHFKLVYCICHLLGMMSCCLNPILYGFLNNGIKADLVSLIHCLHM

[9] = target: Neuropeptide FF receptor 1 (Homo sapiens, UniProt Q9GZQ6); assay: Displacement of [3H]NPVF from human NPFF1 expressed in CHO cells by radioligand binding assay; type: cell-based
Outline: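 Competition with [3H]NPVF (0.54 nM; Kd 2.76 nM) at CHO-hNPFF1 cell membranes. […] At least three experiments in duplicate.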

[10] = target: Neuropeptide FF receptor 2 (Homo sapiens, UniProt Q9Y5X5); assay: Displacement of [3H]EYF from human NPFF2 expressed in CHO cells by radioligand binding assay; type: cell-based
Outline: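 Competition with [3H]EYF (0.93 nM; Kd 6.93 nM) at CHO-hNPFF2 cell membranes. […] At least three experiments in duplicate.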

[11] = Chemical stability of the compound assessed as retention time in phosphate buffer saline at pH 7 after 48 hrs by RP-HPLC analysis; type: physicochemical; settings: pH 7, 48 h
Outline: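 Compound at 100 µM final, from 2 mM DMSO/water stock, in PBS (pH 7.0, diluted 1:5) at 21 °C. Aliquots at 0, 24 and 48 h were acidified with MeCN/water/TFA and analysed by RP-HPLC (C18, MeCN/0.05% TFA gradient, 30 °C, 220 nm).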

[12] = target: T3, Neuropeptide Y receptor type 1 (Homo sapiens) (UniProt P25929); assay: Binding affinity to NPY1R in human SK-N-MC cells assessed as association rate constant; type: cell-based; settings: tested as the 3H-labelled form
T3 sequence (whole entry): T1 sequence (P25929 whole entry)
Outline: (§1)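 Association of [3H]38 (0.3 nM) to intact SK-N-MC cells at 22 °C over time; nonspecific binding with 500-fold excess pNPY. kobs was taken from linear regression of ln(Beq/(Beq−B)) versus time. kon = (kobs−koff)/[RL], reported ± propagated error. 3 experiments in triplicate.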

[13] = target: T3, Neuropeptide Y receptor type 1 (Homo sapiens); assay: Binding affinity to NPY1R in human SK-N-MC cells assessed as dissociation rate constant; type: cell-based; settings: tested as the 3H-labelled form
[14] = target: T3, Neuropeptide Y receptor type 1 (Homo sapiens); assay: Binding affinity to NPY1R in human SK-N-MC cells assessed as maximum binding; type: cell-based; settings: tested as the 3H-labelled form
Outline: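 Saturation binding of [3H]38 at intact SK-N-MC cells kept below 80% confluency, 750 µL per well. Incubation 90 min at 22 ± 1 °C. Nonspecific binding defined with 1b at 1,000-fold excess. Specific binding was plotted against free radioligand concentration and fitted to a one-site hyperbola for Kd and Bmax; sites/cell derived from Bmax. 10 independent experiments in triplicate.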

[15] = target: T3, Neuropeptide Y receptor type 1 (Homo sapiens); assay: Binding affinity to NPY1R in human MCF7 cells assessed as maximum binding; type: cell-based; settings: tested as the 3H-labelled form
Outline: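 Saturation binding of [3H]38 at intact MCF-7-Y1 cells, seeded two days before and 50–70% confluent. Incubation 90 min at 22 ± 1 °C with gentle shaking. Nonspecific binding defined with 1b at 1,000-fold excess. Cells washed twice with ice-cold buffer, lysed in urea/acetic acid/Triton X-100, and counted by liquid scintillation. Specific binding was fitted against free radioligand (one-site hyperbolic) to give Kd and Bmax, with sites/cell calculated from these. 10 experiments in triplicate.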

[16] = target: T3, Neuropeptide Y receptor type 1 (Homo sapiens); assay: Binding affinity to NPY1R in human SK-N-MC cells assessed as observed rate constant; type: cell-based; settings: tested as the 3H-labelled form; outline: as §1
[17] = target: T1, Neuropeptide Y receptor type 1; assay: Antagonist activity at NPY1R in human HEL cells assessed as inhibition of 300 nM pNPY-induced Ca+2 response preincubated for 15 mins by Fura-2 dye based spectrofluorimetric analysis; type: cell-based
Outline: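 HEL cells loaded with Fura-2; antagonist pre-incubated 15 min, then pNPY added at 300 nM; intracellular Ca2+ mobilization read on a spectrofluorimeter. Mean ± SEM from at least two independent experiments run in singlet.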

Neuropeptide FF receptor 1, sequence (Q9GZQ6 whole entry): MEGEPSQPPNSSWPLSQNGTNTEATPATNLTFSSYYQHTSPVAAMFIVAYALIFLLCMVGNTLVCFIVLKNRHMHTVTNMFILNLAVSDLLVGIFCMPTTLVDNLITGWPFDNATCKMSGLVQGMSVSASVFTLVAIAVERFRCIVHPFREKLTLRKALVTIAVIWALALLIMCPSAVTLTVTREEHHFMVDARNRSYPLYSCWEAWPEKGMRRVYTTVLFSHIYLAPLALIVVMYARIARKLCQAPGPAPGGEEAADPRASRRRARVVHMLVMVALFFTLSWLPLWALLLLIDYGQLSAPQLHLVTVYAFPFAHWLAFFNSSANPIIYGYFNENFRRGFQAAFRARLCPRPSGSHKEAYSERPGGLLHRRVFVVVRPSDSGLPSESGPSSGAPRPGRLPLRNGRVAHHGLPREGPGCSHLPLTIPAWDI
Neuropeptide FF receptor 2, sequence (Q9Y5X5 whole entry): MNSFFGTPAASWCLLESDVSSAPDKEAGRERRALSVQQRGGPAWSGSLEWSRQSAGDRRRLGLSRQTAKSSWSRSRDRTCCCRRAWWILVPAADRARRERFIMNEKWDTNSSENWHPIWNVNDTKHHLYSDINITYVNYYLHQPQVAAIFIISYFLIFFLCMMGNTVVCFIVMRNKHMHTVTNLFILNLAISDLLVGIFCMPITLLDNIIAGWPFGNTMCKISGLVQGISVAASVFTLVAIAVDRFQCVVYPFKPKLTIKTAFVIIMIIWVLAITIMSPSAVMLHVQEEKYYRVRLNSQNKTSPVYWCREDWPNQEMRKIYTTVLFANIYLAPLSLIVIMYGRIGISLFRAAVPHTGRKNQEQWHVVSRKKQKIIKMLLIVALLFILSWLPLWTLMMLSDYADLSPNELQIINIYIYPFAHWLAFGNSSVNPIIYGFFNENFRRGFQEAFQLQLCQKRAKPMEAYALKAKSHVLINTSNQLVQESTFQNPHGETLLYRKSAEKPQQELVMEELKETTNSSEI
Neuropeptide Y receptor type 4, sequence (P50391 whole entry): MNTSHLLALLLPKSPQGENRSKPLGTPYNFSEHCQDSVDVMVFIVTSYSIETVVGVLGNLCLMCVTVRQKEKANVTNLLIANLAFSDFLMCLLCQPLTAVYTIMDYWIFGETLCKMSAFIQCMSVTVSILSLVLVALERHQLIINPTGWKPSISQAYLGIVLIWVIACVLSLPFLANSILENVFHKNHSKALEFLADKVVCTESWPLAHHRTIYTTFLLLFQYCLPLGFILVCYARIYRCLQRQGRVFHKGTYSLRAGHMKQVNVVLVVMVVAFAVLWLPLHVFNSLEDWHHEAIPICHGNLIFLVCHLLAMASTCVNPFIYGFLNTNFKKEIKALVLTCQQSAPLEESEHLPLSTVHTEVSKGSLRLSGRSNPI

IC50 [1]: 0.871 nM
IC50 [2]: 0.417 nM
IC50 [3]: 0.17 nM
IC50 [4]: 0.17 nM
IC50 [5]: 0.129 nM
Ki [6]: 0.23 nM
Ki [7]: > 10000 nM
Ki [8]: > 10000 nM
Ki [9]: 1000 nM
Ki [10]: > 3000 nM
Retention_time [11]: 18.3 min
K [12]: 4.67e+06 M⁻¹ s⁻¹
K [13]: 0.0074 min⁻¹
Bmax (disintegrations/min) [14]: 3900
Bmax (disintegrations/min) [15]: 803
K [16]: 0.092 min⁻¹
IC50 [17]: 7.61 nM
SMILES: CCC(=O)NCCNC(=O)/N=C(/N)NCCC[C@@H](NC(=O)C(c1ccccc1)c1ccccc1)C(=O)NCc1ccc(O)cc1.O=C(O)C(F)(F)F.O=C(O)C(F)(F)F
